# Bioassay records deposited in PubChem BioAssay by Sanford-Burnham Center for Chemical Genomics.
# Hits are enriched below; roughly 2.3% of the tested compounds scored in any of these assays.
# MT1-MMP act inh – blockers of MT1-MMP proenzyme processing, primary screen, HT1080 RFP-PRO-GFP cells, GFP/RFP fluorescence | GFP/RFP ratio change, % at 20 µM | 360,000 compounds, 0.061% hits | GFP/RFP ratio fluorescence, overnight; percent of plate control window, DMSO zero;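 active = GFP/RFP ratio change of at least 30% with cell ATP level not reduced by more than half and red fluorescence within 50% of control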
#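 Assay system: HT1080 RFP-PRO-GFP cells | Dosing: 20 µM single dose, 1% DMSO | Incubation: Cells overnight before dosing, compound overnight, 37 °C, 5% CO2 | Evaluation: GFP/RFP fluorescence ratio | Control set: DMSO-only wells and HT1080 RFP-L50D-GFP cell wells as references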
# MPTP inh – mitochondrial permeability transition pore inhibitors, primary screen, biochemical, isolated mouse mitochondria, absorbance; inhibition, % at 10 µM; Ca2+ swelling absorbance, 30 min; AID 602449, 2012; 360,000 compounds, 1.4% hits;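 active = inhibition of 50% or more, scaled per plate between neutral and stimulator controls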;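 note: 0% = DMSO wells given calcium and 100% = 1 mM EGTA wells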
# ATG4B inhibitor – ATG4B protease inhibitors, primary screen, biochemical, fluorescence, uHTS. ATG4B cleavage of LC3-PLA2, NBD-HPC fluorescence, 1 h. 340,000 compounds, 0.51% hits. inhibition, % at 8.33 µM; in the data active = inhibition above about 40%
# Target sequence (Q9Y4P1 whole entry, looked up): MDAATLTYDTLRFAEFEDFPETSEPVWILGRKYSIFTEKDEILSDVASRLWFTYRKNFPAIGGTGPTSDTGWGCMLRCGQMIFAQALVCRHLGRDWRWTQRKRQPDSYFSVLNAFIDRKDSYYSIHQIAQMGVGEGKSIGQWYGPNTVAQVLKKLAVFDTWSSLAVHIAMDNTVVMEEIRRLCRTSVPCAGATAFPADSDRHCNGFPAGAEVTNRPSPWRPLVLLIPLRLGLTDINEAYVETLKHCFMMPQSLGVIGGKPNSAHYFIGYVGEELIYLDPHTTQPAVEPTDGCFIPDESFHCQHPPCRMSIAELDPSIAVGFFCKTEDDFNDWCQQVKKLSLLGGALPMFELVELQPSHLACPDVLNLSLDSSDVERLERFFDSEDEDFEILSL
# SKN-1 block – suppressors of acrylamide-induced Pgst-4::GFP reporter in worms, primary screen, SKN-1 inhibitor project, whole organism, uHTS, GFP/RFP fluorescence ratio, strain VP596; C. elegans VP596 Pgst-4::GFP/RFP ratio, 24 h; inhibition, % at 21.8 µM; 360,000 compounds, 0.49% hits;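 active = interference check ratio from 0.5 to 1.5 plus GFP to RFP signal ratio inhibition reaching or exceeding a fixed threshold, cut at about 30% in these data, passing the limit was not always enough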
# MPTP counter – fluorescence retest of MPTP screen hits in isolated mitochondria, single concentration. shares compounds with MPTP inh. membrane potential, Rhodamine 123 fluorescence. inhibition, % at 10 µM. 5,000 compounds, 78% hits; in the data active = inhibition above about 22%;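 note: 0% = DMSO vehicle and 100% = positive control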
# * = called active by the depositor; · = no result given.
SMILES,MT1-MMP act inh,MPTP inh,ATG4B inhibitor,SKN-1 block,MPTP counter
Cc1cc(C)cc(NC(=O)Nc2ccc(-n3ccc(C(F)(F)F)n3)cc2)c1,7,87*,32,12,83*
C(=C\c1nc(N2CCCC2)c2ccccc2n1)/c1ccccc1,-1,90*,2,11,95*
O=C(CN(C(=O)c1ccc(Cl)cc1)C1CCCCC1)Nc1ccc(Cl)c([N+](=O)[O-])c1,-2,64*,22,-1,86*
CN(c1ccccc1)S(=O)(=O)c1ccc(NC(=O)CC(=O)c2ccccc2)cc1,8,57*,9,5,93*
O=C(Nc1ccccc1Cl)c1cnccn1,2,-2,8,-5,·
O=c1cc(CO)oc(C(Nc2ccccn2)c2ccc(F)cc2)c1O (stereo unspecified),-3,-1,-2,3,·
O=C(CSc1nnc(-c2cccs2)o1)c1cccs1,2,-1,4,8,·
O=C(Nc1ccccc1)Nc1cccc(Cl)c1Cl,-6,93*,24,6,97*
O=C(Cc1ccccc1)Nc1ncccc1Cl,2,0,-15,-10,·
Cc1sc2ncnc(N3CCC(C(=O)Nc4cc(C(F)(F)F)ccc4OCC(F)(F)F)CC3)c2c1C,-6,0,-58,-5,·
Cc1ccc(NC(=O)Cn2c(/C=C/c3ccccc3)nc3ccccc32)cc1C,-4,63*,8,13,60*
Cc1ccc(NC(=O)C(C)c2ccc(-c3ccccc3)c(F)c2)cc1 (stereo unspecified),-11,89*,11,4,110*
O=C(Nc1cccc(S(=O)(=O)Nc2ccccc2F)c1)c1ccc2ccccc2n1,-2,-2,-4,6,·
NNC(=O)c1cc2c(N3CCC(Cc4ccccc4)CC3)ncnc2s1,-5,89*,-6,2,59*
CCCCCCCCN1C(=O)[C@H](CC(=O)NCc2cccc(C(F)(F)F)c2)C[C@@]2(C(=O)OC)CCCCC=C12,-3,1,·,-9,·
O=C1OC(c2cccs2)Sc2ccccc21 (stereo unspecified),6,-1,·,4,·
S=C(NCCc1ccc(Cl)cc1)NC1CCCC1,6,53*,5,0,78*
Cc1ccccc1/C=N\NC(=O)c1ccccc1-n1cccc1,-3,-1,-3,-9,·
CC(C)Nc1nc(NCCOc2ccccc2Cl)c2sc(-c3ccccc3)cc2n1,-3,60*,·,20,105*
CC1CC(C)CN(C(=O)c2ccc(C#N)cc2)C1 (stereo unspecified),-7,-1,-5,10,·
CNC[C@@H](Cc1ccccc1)NC[C@@H](CC1CCCCC1)NCCCc1ccccc1,-28,72*,8,-2,-17
CC(C)c1ccc(S(=O)(=O)c2n[nH]n3c2nc(=O)c2ccccc23)cc1,3,58*,0,-5,60*
Cc1cccnc1NC(=S)Nc1ccc(Cl)c(Cl)c1,-2,90*,-2,19,97*
CN(CCC(=O)c1ccccc1)CCC(=O)c1ccccc1,3,-1,-3,2,·
COc1ccc(NC(=O)N[C@H]2CC[C@@H](CC(=O)NC3CCC3)O[C@@H]2CO)cc1,0,-2,·,7,·
O=C1NC(C2CC3C=CC2C3)Nc2ccccc21 (stereo unspecified),7,0,·,-9,·
CCOC(=O)C1=C(CC)Nc2ccccc2N/C1=N\S(=O)(=O)c1cc(Br)ccc1Br,0,66*,18,-5,82*
